Assay results as given in ChEMBL document CHEMBL4715781, “Exploration of bivalent ligands targeting putative mu opioid receptor and chemokine receptor CCR5 dimerization” (Bioorg Med Chem, 2016).
pIC50, pKi: −log10 of the molar value. Active and inactive are the calls of the source. The calls are words filed in the database; no cut-off is given here.

Key:
[1] = target: T1, C-C chemokine receptor type 5 (Homo sapiens, UniProt P51681); experiment: Agonist activity at CCR5 receptor in human MOLT4 cells transfected with Gqi5 assessed as calcium mobilization incubated for 15 mins by Fluo-4AM dye based fluorescence analysis; type: functional, cell-based; details: MOLT-4
Method in brief: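 CCR5-MOLT-4 cells transfected with Gqi5, tested 48 h post-transfection at 25,000 cells/well in 50:1 HBSS:HEPES buffer. Fluo-4 AM with probenecid loaded for 45 min, then varying ligand concentrations added for 15 min. Fluorescence at 494/516 nm read for 120 s, with buffer alone added at 16 s in place of RANTES. Peak height taken as agonism read-out.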
Target sequence in this assay (P51681 whole entry, looked up): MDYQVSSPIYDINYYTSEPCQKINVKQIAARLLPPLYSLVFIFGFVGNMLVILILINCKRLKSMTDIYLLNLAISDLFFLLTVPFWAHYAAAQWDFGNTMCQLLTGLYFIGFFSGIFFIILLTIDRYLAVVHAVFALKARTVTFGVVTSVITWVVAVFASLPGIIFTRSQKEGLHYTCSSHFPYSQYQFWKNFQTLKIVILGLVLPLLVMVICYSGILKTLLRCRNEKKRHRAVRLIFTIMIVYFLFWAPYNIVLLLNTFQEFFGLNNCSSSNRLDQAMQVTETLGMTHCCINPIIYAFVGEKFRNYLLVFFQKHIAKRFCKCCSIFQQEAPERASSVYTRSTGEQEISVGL

[2] = target: T1, C-C chemokine receptor type 5; experiment: Antagonist activity at CCR5 receptor in human MOLT4 cells transfected with Gqi5 assessed as inhibition of RANTES-induced calcium mobilization incubated for 15 mins prior to RANTES addition and measured for 120 secs by Fluo-4AM dye based fluorescence analysis; type: functional, cell-based, MOLT-4
Method in brief: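 CCR5-MOLT-4 cells transfected with Gqi5, assayed 48 h later at 25,000 cells/well. Fluo-4 AM/probenecid loading for 45 min, then ligands for 15 min. IC50 from non-linear regression of peak heights. Three repeats.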
Target sequence in this assay (P51681 whole entry): as the sequence (P51681 whole entry, looked up) above

Mu-type opioid receptor [3] = target: Mu-type opioid receptor (Mus musculus, UniProt P42866); experiment: Displacement of [3H]NLX from mouse MOR expressed in CHO cell membrane incubated for 90 mins by liquid scintillation spectrophotometry; type: cell membranes
Method in brief: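 mMOR-CHO membranes incubated 90 min at 30 °C with 2 nM [3H]naloxone and varying unlabeled ligand. Bound ligand collected by rapid GF-B filtration with 3 ice-cold Tris washes and counted by scintillation (45% efficiency). Competitor IC50 used to derive Ki. At least three independent experiments.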

Mu-type opioid receptor [4] = target: Mu-type opioid receptor (Homo sapiens, UniProt P35372); experiment: Antagonist activity at human MOR transfected in CHO cells co-transfected with Gqi5 assessed as inhibition of DAMGO-induced calcium mobilization incubated for 15 mins prior to DAMGO addition and measured for 90 secs by Fluo-4AM dye based fluorescence analysis; type: functional, cell-based
Method in brief: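 Gqi5-transfected hMOR-CHO cells plated at 20,000/well and used 48 h after transfection. Loaded 30 min with Fluo-4 AM/probenecid in HBSS:HEPES, then ligands added for 15 min. IC50 from non-linear regression of peak heights. Three repeats.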

[5] = test system: Human immunodeficiency virus 1; experiment: Antiviral activity against HIV-1 SF162 infected in human astrocytes assessed as reduction in viral invasion by measuring decrease in Tat protein expression at 100 nM treated prior to viral infection and measured after 18 hrs by luciferase based assay; type: functional, organism-based; details: Astrocyte
Method in brief: (§1)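 Primary human astrocytes in 24-well plates transfected with pBlue3'LTR-luc. […] Uninfected cells served as negative control. After about 18–20 h, cells were PBS-rinsed and lysed, and Tat-driven luciferase was measured.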

CHO [6] = experiment: Binding affinity to CCR5-hMOR heterodimer in CHO cells co-expressing CD4 and luciferase reporter assessed as inhibition of CD4-gp120 complex interaction with receptor dimer by measuring inhibition of cell-cell fusion process at 3000 nM measured after co-incubation of CHO cells with HEK293 cells …; type: cell-based; details: time 18.0 hrs
[7] = test system: Human immunodeficiency virus 1; experiment: Antiviral activity against HIV-1 BAL infected in human PBMC assessed as reduction in p24 production at 10 to 1000 nM treated for 1 hr prior to viral infection and measured after 5 days by ELISA; type: functional, organism-based; details: dose 10-1000 nM, time 5.0 day
Method in brief: (§2)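 Ficoll-isolated human PBMCs plated at 1 × 10^5 cells/mL and stimulated 48 h with IL-2 (100 ng/mL) and PHA (5 µg/mL). Then polybrene (2 µg/mL) for 30 min, compound at 10, 100 or 1000 nM for 1 h, and infection with R5-tropic HIV-1 BaL (p24 1000 pg/mL). Supernatant and RIPA lysate p24 measured by ELISA at day 5. Dunnett's test against infection alone.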

[8] = test system: Human immunodeficiency virus 1; experiment: Antiviral activity against HIV-1 SF162 infected in human astrocytes assessed as reduction in viral invasion by measuring decrease in Tat protein expression at 100 nM treated prior to viral infection and measured after 18 hrs by luciferase based assay relative to maraviroc in presence of morphine; type: functional, Astrocyte
Method in brief: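 Primary human astrocytes carried the transfected pBlue3'LTR-luc reporter. […] Uninfected cells served as negative control. Lysates were taken about 18–20 h later after PBS rinses, and Tat expression was quantified by luciferase luminescence.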

CHO [9] = experiment: Binding affinity to CCR5-hMOR heterodimer in CHO cells co-expressing CD4 and luciferase reporter assessed as inhibition of CD4-gp120 complex interaction with receptor dimer by measuring inhibition of cell-cell fusion process at 3000 nM measured after co-incubation of CHO cells with HEK293 cells …; type: cell-based; details: time 18.0 hrs; remark: listed apart in the source
[10] = target: C-C chemokine receptor type 5 (Macaca mulatta, UniProt P61813); experiment: Displacement of [125I]MIP-1alpha from CCR5 receptor in rhesus monkey membrane incubated for 120 mins by liquid scintillation counting analysis; type: cell membranes, Cell membrane
[11] = test system: Human immunodeficiency virus 1; experiment: Antiviral activity against HIV-1 BAL infected in human astrocytes assessed as reduction in p24 production at 10 to 1000 nM treated for 1 hr prior to viral infection and measured after 5 days by ELISA; type: functional, organism-based; details: Astrocyte, dose 10-1000 nM, time 5.0 day
Method in brief: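 Primary human astrocytes plated at 1 × 10^5 cells/mL and stimulated 48 h with IL-2 (100 ng/mL) and PHA (5 µg/mL). Polybrene for 30 min, then compound at 10, 100, 1000 nM for 1 h before infection with HIV-1 BaL (p24 1000 pg/mL). p24 ELISA on supernatants and lysates at day 5.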

[12] = test system: Human immunodeficiency virus 1; experiment: Antiviral activity against HIV-1 BAL infected in human macrophages assessed as reduction in p24 production at 1 uM treated for 1 hr prior to viral infection and measured after 5 days by ELISA; type: functional, organism-based; details: Macrophage, time 5.0 day
Method in brief: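 Macrophages derived from PBMCs with M-CSF (100 ng/mL) for 6 days, plated at 1 × 10^5 cells/mL and stimulated 48 h with IL-2/PHA. Polybrene for 30 min, compound (10–1000 nM) for 1 h before HIV-1 BaL (p24 1000 pg/mL). p24 in supernatant and lysate measured by ELISA 5 days post-infection. ANOVA with Dunnett's test.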

[13] = test system: Human immunodeficiency virus 1; experiment: Antiviral activity against HIV-1 SF162 infected in human astrocytes assessed as reduction in viral invasion by measuring decrease in Tat protein expression at 100 nM co-treated with morphine prior to viral infection and measured after 18 hrs by luciferase based assay; type: functional, organism-based; details: Astrocyte; method in brief: as §1
[14] = test system: Human immunodeficiency virus 1; experiment: Antiviral activity against HIV-1 SF162 infected in human astrocytes assessed as reduction in viral invasion by measuring decrease in Tat protein expression at 100 nM treated prior to viral infection and measured after 18 hrs by luciferase based assay relative to maraviroc; type: functional, Astrocyte
Method in brief: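 Primary human astrocytes in 24-well plates were transfected with the LTR-luciferase reporter pBlue3'LTR-luc. […] Uninfected cells served as negative control. After about 18–20 h, cells were PBS-rinsed and lysed, and luciferase activity was read as Tat expression.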

CHO [15] = experiment: Antagonist activity at CCR5 receptor in CHO cells co-expressing hMOR, CD4 and luciferase reporter assessed as inhibition of CD4-gp120 complex interaction with receptor dimer by measuring inhibition of cell-cell fusion process at 100 nM measured after co-incubation of CHO cells with HEK293 cells …; type: cell-based; details: Cricetulus griseus, filed as antagonist, time 18.0 hrs
CHO [16] = experiment: as above; type: cell-based; details: Cricetulus griseus, filed as antagonist, time 18.0 hrs; remark: listed apart in the source
[17] = test system: Human immunodeficiency virus 1; experiment: Antiviral activity against HIV-1 BAL infected in human macrophages assessed as reduction in p24 production at 500 nM treated for 1 hr prior to viral infection and measured after 5 days by ELISA; type: functional, organism-based; details: Macrophage, time 5.0 day
Method in brief: (§3)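 PBMCs were Ficoll-isolated from leukopak blood and grown in RPMI-1640 with 10% FBS; macrophages came from PBMCs given M-CSF 100 ng/mL for 6 days. Cells at 1 × 10^5/mL were stimulated with IL-2 (100 ng/mL) and PHA (5 µg/mL) for 48 h, then polybrene (2 µg/mL) for 30 min. Compound was added 1 h before R5 HIV-1 BaL (p24 1000 pg/mL). Supernatant and RIPA-lysate p24 were measured by ELISA at day 5.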

[18] = test system: Human immunodeficiency virus 1; experiment: Antiviral activity against HIV-1 BAL infected in human PBMC assessed as reduction in p24 production at 500 nM treated for 1 hr prior to viral infection and measured after 5 days by ELISA; type: functional, organism-based; details: time 5.0 day; method in brief: as §3
[19] = test system: Human immunodeficiency virus 1; experiment: Antiviral activity against HIV-1 BAL infected in human PBMC assessed as reduction in p24 production at 1 uM treated for 1 hr prior to viral infection and measured after 5 days by ELISA; type: functional, organism-based; details: time 5.0 day; method in brief: as §2

Sequence of Mu-type opioid receptor (Mus musculus, UniProt P42866) (P42866 whole entry): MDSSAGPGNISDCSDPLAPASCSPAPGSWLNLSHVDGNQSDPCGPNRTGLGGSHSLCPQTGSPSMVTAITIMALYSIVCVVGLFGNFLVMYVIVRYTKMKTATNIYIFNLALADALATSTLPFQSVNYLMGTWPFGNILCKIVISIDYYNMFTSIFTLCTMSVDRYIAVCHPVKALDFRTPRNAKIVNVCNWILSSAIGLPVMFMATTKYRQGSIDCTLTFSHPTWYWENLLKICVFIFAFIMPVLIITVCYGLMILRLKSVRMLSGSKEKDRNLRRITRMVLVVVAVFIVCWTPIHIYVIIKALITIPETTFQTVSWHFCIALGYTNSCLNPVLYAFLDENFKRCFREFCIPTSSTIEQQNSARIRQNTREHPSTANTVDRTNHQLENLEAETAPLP
Sequence of Mu-type opioid receptor (Homo sapiens, UniProt P35372) (P35372 whole entry): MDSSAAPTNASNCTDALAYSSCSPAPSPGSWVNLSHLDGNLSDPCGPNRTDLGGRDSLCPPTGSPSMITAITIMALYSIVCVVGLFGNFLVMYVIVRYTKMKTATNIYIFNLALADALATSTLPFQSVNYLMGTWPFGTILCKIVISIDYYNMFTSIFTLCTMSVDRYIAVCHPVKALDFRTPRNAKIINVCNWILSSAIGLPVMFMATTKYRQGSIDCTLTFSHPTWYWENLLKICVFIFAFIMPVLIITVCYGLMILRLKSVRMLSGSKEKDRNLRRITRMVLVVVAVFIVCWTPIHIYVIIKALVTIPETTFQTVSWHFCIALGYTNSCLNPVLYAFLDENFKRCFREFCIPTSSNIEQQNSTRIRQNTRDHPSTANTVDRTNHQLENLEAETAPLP

## CNC(=O)COCC(=O)NCCCCCCCCCNC(=O)COCC(=O)Nc1ccc([C@H](CCN2[C@@H]3CC[C@H]2C[C@@H](n2c(C)nnc2C(C)C)C3)NC(=O)C2CCC(F)(F)CC2)cc1
[1]
  Activity: inactive
[2]
  pIC50: 6.41

## Cc1nnc(C(C)C)n1[C@H]1C[C@H]2CC[C@@H](C1)N2CC[C@H](NC(=O)C1CCC(F)(F)CC1)c1ccc(NC(=O)COCC(=O)NCCCCCCCNC(=O)COCC(=O)N[C@@H]2CC[C@@]3(O)[C@H]4Cc5ccc(O)c6c5[C@@]3(CCN4CC3CC3)[C@H]2O6)cc1
Mu-type opioid receptor [3]
  pKi: 8.49
Mu-type opioid receptor [4]
  pIC50: 7.40
[5]
  Activity: Active
CHO [6]
  Activity: Active
[7]
  Activity: Active
[8]
  fold change (FC): 7
[1]
  Activity: inactive
CHO [9]
  Activity: Active
[10]
  pKi: 6.62
[11]
  Activity: Active
[12]
  Activity: Active
[13]
  Activity: Active
[14]
  fold change (FC): 3.3
[2]
  pIC50: 6.90

## Cc1nnc(C(C)C)n1[C@H]1C[C@H]2CC[C@@H](C1)N2CC[C@H](NC(=O)C1CCC(F)(F)CC1)c1ccccc1
CHO [15]
  Activity: Active
[5]
  Activity: Active
CHO [16]
  Activity: Active
[17]
  Activity: Active
[18]
  Activity: Active
[13]
  Activity: inactive

## Cc1nnc(C(C)C)n1[C@H]1C[C@H]2CC[C@@H](C1)N2CC[C@H](NC(=O)C1CCC(F)(F)CC1)c1cccc(NC(=O)COCC(=O)NCCCCCCCNC(=O)COCC(=O)N[C@@H]2CC[C@@]3(O)[C@H]4Cc5ccc(O)c6c5[C@@]3(CCN4CC3CC3)[C@H]2O6)c1
Mu-type opioid receptor [3]
  pKi: 8.00
Mu-type opioid receptor [4]
  pIC50: 7.77
[1]
  Activity: inactive
[2]
  pIC50: 5.87

## CNC(=O)COCC(=O)NCCCCCCCNC(=O)COCC(=O)Nc1ccc([C@H](CCN2[C@@H]3CC[C@H]2C[C@@H](n2c(C)nnc2C(C)C)C3)NC(=O)C2CCC(F)(F)CC2)cc1
[1]
  Activity: inactive
[10]
  pKi: 6.82
[2]
  pIC50: 6.21

## CNC(=O)COCC(=O)NCCCCCNC(=O)COCC(=O)N[C@@H]1CC[C@@]2(O)[C@H]3Cc4ccc(O)c5c4[C@@]2(CCN3CC2CC2)[C@H]1O5
Mu-type opioid receptor [3]
  pKi: 9.11
Mu-type opioid receptor [4]
  pIC50: 7.04

## Cc1nnc(C(C)C)n1[C@H]1C[C@H]2CC[C@@H](C1)N2CC[C@H](NC(=O)C1CCC(F)(F)CC1)c1ccc(NC(=O)COCC(=O)NCCCCCCCCCNC(=O)COCC(=O)N[C@@H]2CC[C@@]3(O)[C@H]4Cc5ccc(O)c6c5[C@@]3(CCN4CC3CC3)[C@H]2O6)cc1
Mu-type opioid receptor [3]
  pKi: 8.19
Mu-type opioid receptor [4]
  pIC50: 7.66
[19]
  Activity: Active
[1]
  Activity: inactive
[11]
  Activity: Active
[12]
  Activity: Active
[2]
  pIC50: 6.27

## CNC(=O)COCC(=O)NCCCCCCCCCNC(=O)COCC(=O)N[C@@H]1CC[C@@]2(O)[C@H]3Cc4ccc(O)c5c4[C@@]2(CCN3CC2CC2)[C@H]1O5
Mu-type opioid receptor [3]
  pKi: 8.95
Mu-type opioid receptor [4]
  pIC50: 7.38

## CNC(=O)COCC(=O)NCCCCCCCNC(=O)COCC(=O)Nc1cccc([C@H](CCN2[C@@H]3CC[C@H]2C[C@@H](n2c(C)nnc2C(C)C)C3)NC(=O)C2CCC(F)(F)CC2)c1
[1]
  Activity: inactive
[2]
  pIC50: 6.89

## Cc1nnc(C(C)C)n1[C@H]1C[C@H]2CC[C@@H](C1)N2CC[C@H](NC(=O)C1CCC(F)(F)CC1)c1ccc(NC(=O)COCC(=O)NCCCCCNC(=O)COCC(=O)N[C@@H]2CC[C@@]3(O)[C@H]4Cc5ccc(O)c6c5[C@@]3(CCN4CC3CC3)[C@H]2O6)cc1
Mu-type opioid receptor [3]
  pKi: 8.42
Mu-type opioid receptor [4]
  pIC50: 7.66
[7]
  Activity: inactive
[1]
  Activity: inactive
[11]
  Activity: Active
[12]
  Activity: inactive
[2]
  pIC50: 5.62

## CNC(=O)COCC(=O)NCCCCCCCNC(=O)COCC(=O)N[C@@H]1CC[C@@]2(O)[C@H]3Cc4ccc(O)c5c4[C@@]2(CCN3CC2CC2)[C@H]1O5
Mu-type opioid receptor [3]
  pKi: 8.04

## CNC(=O)COCC(=O)NCCCCCNC(=O)COCC(=O)Nc1ccc([C@H](CCN2[C@@H]3CC[C@H]2C[C@@H](n2c(C)nnc2C(C)C)C3)NC(=O)C2CCC(F)(F)CC2)cc1
[1]
  Activity: inactive
[2]
  pIC50: 6.02
